Data set [1] is described as follows: Metabolic stability in human liver microsomes assessed as half-life preincubated for 10 mins followed by NADPH addition and measured upto 60 mins by LC-MS/MS analysis. Particulars: time < 70 min. Type of data set: ADME, Microsome. Background: Microsomes from liver hold many membrane-bound enzymes, among them those of drug oxidation.
Data set [2] in a line: Metabolic stability in human liver microsomes assessed as intrinsic clearance preincubated for 10 mins followed by NADPH addition and measured upto 60 mins by LC-MS/MS analysis. Format: ADME, Microsome. Particulars: time < 70 min, read-out: CLH.
The nature of data set [3]: Intrinsic clearance in human. Format: ADME.
Data set [4] in a line: Metabolic stability in rat liver microsomes assessed as half-life preincubated for 10 mins followed by NADPH addition and measured upto 60 mins by LC-MS/MS analysis. Type of data set: ADME, Microsome. The note with it: time < 70 min.
A short description of data set [5]: Metabolic stability in rat liver microsomes assessed as intrinsic clearance preincubated for 10 mins followed by NADPH addition and measured upto 60 mins by LC-MS/MS analysis. Type of data set: ADME, Microsome. The note with it: time < 70 min, read-out: CLH.
A short description of data set [6]: Intrinsic clearance in rat. Format: ADME.
The target of data set [7] is T1, Tyrosine-protein kinase receptor UFO (Homo sapiens, UniProt P30530).
T1 sequence (P30530 whole entry): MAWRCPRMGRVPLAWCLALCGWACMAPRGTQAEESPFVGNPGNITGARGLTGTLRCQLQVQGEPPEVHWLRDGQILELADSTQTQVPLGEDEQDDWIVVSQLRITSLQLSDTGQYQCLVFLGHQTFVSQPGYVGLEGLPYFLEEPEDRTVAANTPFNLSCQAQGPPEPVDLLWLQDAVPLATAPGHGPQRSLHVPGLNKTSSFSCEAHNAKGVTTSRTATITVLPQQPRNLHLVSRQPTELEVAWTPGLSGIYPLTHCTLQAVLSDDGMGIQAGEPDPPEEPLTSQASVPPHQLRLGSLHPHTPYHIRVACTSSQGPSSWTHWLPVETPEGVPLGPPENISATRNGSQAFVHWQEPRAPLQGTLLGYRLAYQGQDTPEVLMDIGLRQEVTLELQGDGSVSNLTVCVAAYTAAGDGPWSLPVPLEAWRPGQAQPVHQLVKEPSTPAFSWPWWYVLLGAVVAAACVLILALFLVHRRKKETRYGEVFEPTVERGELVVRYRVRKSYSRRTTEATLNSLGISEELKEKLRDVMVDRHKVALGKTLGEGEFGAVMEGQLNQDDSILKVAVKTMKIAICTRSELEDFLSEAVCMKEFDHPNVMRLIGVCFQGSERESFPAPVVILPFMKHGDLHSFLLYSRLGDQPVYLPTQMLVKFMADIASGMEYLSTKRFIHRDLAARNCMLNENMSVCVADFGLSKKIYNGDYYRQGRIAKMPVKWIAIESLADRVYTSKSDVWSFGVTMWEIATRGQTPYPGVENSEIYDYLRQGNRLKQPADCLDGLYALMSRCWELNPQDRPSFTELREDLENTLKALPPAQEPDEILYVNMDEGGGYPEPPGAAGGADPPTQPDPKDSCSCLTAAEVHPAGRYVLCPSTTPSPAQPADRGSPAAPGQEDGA
The data set is described as follows: Inhibition of human Axl using KKSRGDYMTMQIG as substrate incubated for 40 mins in the presence of [gamma33P]ATP by scintillation counting analysis.

A further data set addresses Aurora kinase B (Homo sapiens, UniProt Q96GD4). The data set is described as follows: Inhibition of human Aurora B using AKRRRLSSLRA as substrate incubated for 40 mins in the presence of [gamma33P]ATP by scintillation counting analysis. The method, boiled down:
(§1)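 Human kinase, radiometric: incubated in 8 mM MOPS pH 7.0, 0.2 mM EDTA, 10 mM magnesium acetate with [γ-33P]-ATP; started by Mg/ATP mix, 40 min at room temperature, stopped with phosphoric acid to 0.5%. Spotted on P30 filtermat, washed 4×4 min in 0.425% phosphoric acid and once in methanol, dried, scintillation counted.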

Data set [8] concerns the target Tyrosine-protein kinase JAK2 (Homo sapiens, UniProt O60674). The data set is described as follows: Inhibition of human JAK2 using KTFCGTPEYLAPEVRREPRILSEEEQEMFRDFDYIADWC as substrate incubated for 40 mins in the presence of [gamma33P]ATP by scintillation counting analysis. The method, boiled down:
as §1

Data set [9] concerns the target ALK tyrosine kinase receptor (Homo sapiens, UniProt Q9UM73). Description: Inhibition of human ALK using KKKSPGEYVNIEFG as substrate incubated for 40 mins in the presence of [gamma33P]ATP by scintillation counting analysis. In outline:
as §1

Data set [10] in a line: AUC (0 to last) in Sprague-Dawley rat at 5 mg/kg, po measured upto 24 hrs by LC-MS/MS analysis. Type of data set: ADME, organism-based. More on the design: dose 5 mg/kg, time < 24 hrs, route po. Particulars: in vivo.
Data set [11] can be described thus: Cmax in Sprague-Dawley rat at 5 mg/kg, po measured upto 24 hrs by LC-MS/MS analysis. Type of data set: ADME, organism-based. On the set-up: dose 5 mg/kg, time < 24 hrs, route po. The note with it: in vivo.
A short description of data set [12]: Half-life in Sprague-Dawley rat at 5 mg/kg, po measured upto 24 hrs by LC-MS/MS analysis. Format: ADME, organism-based. Particulars: in vivo.
Data set [13] is described as follows: Oral bioavailability in Sprague-Dawley rat at 5 mg/kg measured upto 24 hrs by LC-MS/MS analysis. Type of data set: ADME, organism-based. The note with it: in vivo.
Data set [14] can be described thus: AUC (0 to last) in Sprague-Dawley rat at 1 mg/kg, iv measured upto 24 hrs by LC-MS/MS analysis. Format: ADME, organism-based. On the set-up: dose 1 mg/kg, time < 24 hrs, route iv. The note with it: in vivo.
The nature of data set [15]: Cmax in Sprague-Dawley rat at 1 mg/kg, iv measured upto 24 hrs by LC-MS/MS analysis. Type of data set: ADME, organism-based. More on the design: time < 24 hrs, dose 1 mg/kg, route iv. The note with it: in vivo.
Data set [16] in a line: Clearance in Sprague-Dawley rat at 1 mg/kg, iv measured upto 24 hrs by LC-MS/MS analysis. Format: ADME, organism-based. Particulars: in vivo.
Data set [17] can be described thus: Half-life in Sprague-Dawley rat at 1 mg/kg, iv measured upto 24 hrs by LC-MS/MS analysis. Type of data set: ADME, organism-based. The note with it: in vivo.

We go through eight compounds from ChEMBL document CHEMBL5108089, “Structure-based discovery of potent inhibitors of Axl: design, synthesis, and biological evaluation” (RSC Med Chem, 2022).

Sequence of Tyrosine-protein kinase JAK2 (O60674 whole entry): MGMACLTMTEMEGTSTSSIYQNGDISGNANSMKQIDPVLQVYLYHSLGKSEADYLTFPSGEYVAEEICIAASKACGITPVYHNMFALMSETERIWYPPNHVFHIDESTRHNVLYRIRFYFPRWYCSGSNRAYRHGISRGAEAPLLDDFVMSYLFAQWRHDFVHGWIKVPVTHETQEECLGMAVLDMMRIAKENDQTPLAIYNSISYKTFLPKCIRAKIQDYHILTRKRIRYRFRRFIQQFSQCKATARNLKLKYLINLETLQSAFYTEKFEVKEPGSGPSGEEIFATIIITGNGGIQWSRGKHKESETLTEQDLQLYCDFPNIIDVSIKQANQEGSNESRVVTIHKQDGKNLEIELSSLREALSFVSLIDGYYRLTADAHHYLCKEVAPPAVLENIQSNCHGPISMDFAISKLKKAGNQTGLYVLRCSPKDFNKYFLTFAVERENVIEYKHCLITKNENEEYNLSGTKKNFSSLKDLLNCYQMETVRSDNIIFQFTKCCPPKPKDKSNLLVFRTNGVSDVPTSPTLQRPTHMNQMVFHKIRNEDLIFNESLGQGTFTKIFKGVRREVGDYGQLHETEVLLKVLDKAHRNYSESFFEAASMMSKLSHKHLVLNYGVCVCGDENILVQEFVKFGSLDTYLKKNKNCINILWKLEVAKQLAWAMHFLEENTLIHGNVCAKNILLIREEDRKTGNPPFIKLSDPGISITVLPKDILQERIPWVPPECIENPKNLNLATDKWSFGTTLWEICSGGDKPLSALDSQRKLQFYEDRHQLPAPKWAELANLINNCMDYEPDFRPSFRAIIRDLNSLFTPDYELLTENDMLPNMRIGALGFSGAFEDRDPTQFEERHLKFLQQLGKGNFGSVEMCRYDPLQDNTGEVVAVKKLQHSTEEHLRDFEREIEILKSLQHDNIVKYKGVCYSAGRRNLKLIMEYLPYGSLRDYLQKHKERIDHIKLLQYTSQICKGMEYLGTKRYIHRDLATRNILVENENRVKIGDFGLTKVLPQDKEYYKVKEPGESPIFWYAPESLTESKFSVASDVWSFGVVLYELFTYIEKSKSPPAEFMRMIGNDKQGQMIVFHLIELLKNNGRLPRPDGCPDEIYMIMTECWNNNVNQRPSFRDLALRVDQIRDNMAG
Sequence of ALK tyrosine kinase receptor (Q9UM73 whole entry): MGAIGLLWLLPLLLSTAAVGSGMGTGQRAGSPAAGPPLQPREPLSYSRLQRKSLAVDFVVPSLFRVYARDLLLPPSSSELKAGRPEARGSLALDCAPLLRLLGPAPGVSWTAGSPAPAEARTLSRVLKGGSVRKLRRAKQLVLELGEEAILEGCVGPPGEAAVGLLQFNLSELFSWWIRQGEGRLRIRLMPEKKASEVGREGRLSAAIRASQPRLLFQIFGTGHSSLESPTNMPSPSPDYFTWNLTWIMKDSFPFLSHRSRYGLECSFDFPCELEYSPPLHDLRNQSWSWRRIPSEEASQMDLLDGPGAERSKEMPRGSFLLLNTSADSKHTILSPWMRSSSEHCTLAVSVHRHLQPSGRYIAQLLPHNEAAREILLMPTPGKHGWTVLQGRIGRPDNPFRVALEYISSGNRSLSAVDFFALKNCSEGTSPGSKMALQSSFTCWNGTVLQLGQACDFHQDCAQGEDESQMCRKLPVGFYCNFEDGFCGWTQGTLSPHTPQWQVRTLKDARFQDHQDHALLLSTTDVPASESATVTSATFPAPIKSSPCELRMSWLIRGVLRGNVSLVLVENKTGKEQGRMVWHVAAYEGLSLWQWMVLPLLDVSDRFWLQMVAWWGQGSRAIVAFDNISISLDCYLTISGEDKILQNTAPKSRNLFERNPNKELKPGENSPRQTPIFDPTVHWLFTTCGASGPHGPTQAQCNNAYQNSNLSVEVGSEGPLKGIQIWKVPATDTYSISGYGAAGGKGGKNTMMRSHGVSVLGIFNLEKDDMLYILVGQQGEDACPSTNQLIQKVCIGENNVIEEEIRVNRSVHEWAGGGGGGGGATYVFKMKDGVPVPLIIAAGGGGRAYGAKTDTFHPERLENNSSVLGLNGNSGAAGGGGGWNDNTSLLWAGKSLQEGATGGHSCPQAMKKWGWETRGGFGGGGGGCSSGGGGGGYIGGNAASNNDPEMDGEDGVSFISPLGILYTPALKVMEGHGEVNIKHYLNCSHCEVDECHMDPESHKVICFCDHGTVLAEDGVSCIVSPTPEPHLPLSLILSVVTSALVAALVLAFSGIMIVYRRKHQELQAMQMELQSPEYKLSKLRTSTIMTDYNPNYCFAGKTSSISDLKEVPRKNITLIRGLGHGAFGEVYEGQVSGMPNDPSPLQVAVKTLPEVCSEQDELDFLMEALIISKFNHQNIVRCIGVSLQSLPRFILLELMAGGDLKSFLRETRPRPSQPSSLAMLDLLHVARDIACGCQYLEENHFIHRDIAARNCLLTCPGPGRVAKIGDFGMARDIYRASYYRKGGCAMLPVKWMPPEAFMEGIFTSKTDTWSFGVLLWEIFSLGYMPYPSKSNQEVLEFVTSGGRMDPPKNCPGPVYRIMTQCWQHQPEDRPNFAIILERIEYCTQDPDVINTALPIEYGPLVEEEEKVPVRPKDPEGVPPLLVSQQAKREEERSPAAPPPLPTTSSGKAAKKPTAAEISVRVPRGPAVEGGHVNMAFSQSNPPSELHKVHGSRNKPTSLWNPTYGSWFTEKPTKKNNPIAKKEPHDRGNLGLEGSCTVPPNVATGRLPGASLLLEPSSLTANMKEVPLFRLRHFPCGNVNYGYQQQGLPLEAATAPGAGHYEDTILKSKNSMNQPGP
Sequence of Aurora kinase B (Q96GD4 whole entry): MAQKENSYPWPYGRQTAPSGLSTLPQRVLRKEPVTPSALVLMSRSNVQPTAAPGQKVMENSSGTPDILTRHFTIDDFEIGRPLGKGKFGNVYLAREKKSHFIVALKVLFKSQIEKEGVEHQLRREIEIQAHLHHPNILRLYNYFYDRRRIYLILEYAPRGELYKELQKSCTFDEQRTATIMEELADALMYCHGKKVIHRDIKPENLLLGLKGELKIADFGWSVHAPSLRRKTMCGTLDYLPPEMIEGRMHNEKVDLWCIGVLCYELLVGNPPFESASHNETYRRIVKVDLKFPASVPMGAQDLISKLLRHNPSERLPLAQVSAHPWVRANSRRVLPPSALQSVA

The half-life is the time needed for the level to fall by half in the phase considered. As for `CN1CC2CN(C(=O)c3ccc(Nc4ncc(Cl)c(Nc5ccccc5S(=O)(=O)N(C)C)n4)cc3)CC2C1` (stereo not drawn), the half-life came out at 4.4 min in data set [1] and 7.3 min in data set [4]. For the same compound, the CLint scaled in data set [2] came out at 393 mL/min/kg; in data set [3] it was 19.6 mL/min/kg; in data set [5] it was 339 mL/min/kg; in data set [6], 47.5 mL/min/kg.
For orientation: IC50 means the concentration that gives 50% inhibition. Regarding `CN1CCc2ccc(Nc3ncc(Cl)c(Nc4ccccc4S(=O)(=O)N(C)C)n3)cc2C1`, in data set [7], the IC50 is 14 nM. In addition, the half-life in [1] and in data set [4] was 2.4 min in each case. In addition, the CLint scaled in data set [2] stood at 720 mL/min/kg; in [3], 20.1 mL/min/kg; in data set [5] it was 1040 mL/min/kg; in data set [6], 52.4 mL/min/kg.
For the compound `CC(=O)N1CCc2ccc(Nc3ncc(Cl)c(Nc4ccccc4S(=O)(=O)N(C)C)n3)cc2C1`, the half-life in data set [1] was 1.82 min; in [4] it was 2.3 min. The CLint scaled in [2] was 953 mL/min/kg; in data set [3], 20.3 mL/min/kg; in data set [5], 1090 mL/min/kg; in data set [6] it was 52.5 mL/min/kg.
As for `Cc1nc(-c2ccccc2Nc2nc(Nc3ccc(CN4CCN(C)CC4)cc3)ncc2Cl)n[nH]1`, the IC50 amounted to 11 nM in data set [7], 4 nM at Aurora kinase B, 130 nM in data set [8] and 500 nM in data set [9].
`CN1CCC(Oc2ccc(Nc3ncc(Cl)c(Nc4ccccc4-c4nnn(C)n4)n3)cc2)CC1`: the half-life was determined as 36.2 min in [1] and 6.4 min in [4]. Moreover, the CLint scaled in [2] came to 48 mL/min/kg; in data set [3], 14.5 mL/min/kg; in data set [5], 389 mL/min/kg; in data set [6], 48.3 mL/min/kg.
In general, Cmax refers to the highest concentration seen after dosing. As a reminder, the bioavailability is dose-corrected exposure relative to a reference, in per cent. A low value points to poor availability. As a reminder, the clearance is the volume of plasma or blood freed of the substance per unit of time. A low value points to inefficient removal. Turning to `CC(=O)N1CCN(c2ccc(Nc3ncc(Cl)c(Nc4ccccc4-c4ncn(C(C)C)n4)n3)cc2)CC1`, the half-life in data set [1] is 156 min; in data set [4], 153 min; in data set [12], 79.2 min; in data set [17] it was 89.4 min. In addition, the CLint scaled in [2] turned out to be 11.2 mL/min/kg; in data set [3], 7.2 mL/min/kg; in data set [5], 16.2 mL/min/kg; in data set [6], 12.5 mL/min/kg. Also, the values for the AUClast in [10] and in [14] were 661 ng·h/mL and 497 ng·h/mL, respectively. The figures for the Cmax in [11] and in [15] were 169 ng/mL and 337 ng/mL, respectively. In [13], this compound gave a bioavailability of 26.6%. Besides, the clearance in [16] was determined as 32.5 mL/min/kg.
For the compound `CN1CCN(Cc2ccc(Nc3ncc(Cl)c(Nc4ccccc4S(=O)(=O)N(C)C)n3)cc2)CC1` [DUBERMATINIB], the half-life in data set [1] was 2.7 min; in data set [4] it was 4.3 min; in data set [12], 176 min; in data set [17], 106 min. The CLint scaled turned out to be 646 mL/min/kg in data set [2], 20.1 mL/min/kg in [3], 582 mL/min/kg in data set [5] and 50.4 mL/min/kg in [6]. Further, the AUClast in data set [10] stood at 158 ng·h/mL; in [14] it was 187 ng·h/mL. Also, the Cmax was 46.8 ng/mL in [11] and 89.8 ng/mL in data set [15]. In [13], this compound yielded a bioavailability of 21.5%. The same compound had a clearance in data set [16] of 82.8 mL/min/kg.
Consider `CN1CCC(N(C)c2ccc(Nc3ncc(Cl)c(Nc4ccccc4-c4ncn(C)n4)n3)cc2)CC1`, for which the half-life turned out to be 74.2 min in data set [1] and 15.4 min in [4]. Further, the CLint scaled in [2] amounted to 23.4 mL/min/kg; in data set [3], 11 mL/min/kg; in data set [5], 162 mL/min/kg; in data set [6], 41.2 mL/min/kg.
